In the EternaBench riboswitch data:

System: MS2 coat protein
Assay: apparent Kd, MS2 coat protein; higher = weaker binding; RNA-MaP array; FMN 200 µM where present
How it was run: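 SNAP-549-labelled MS2 coat protein, doubled from 0.7 or 1.5 nM to 3 µM, was titrated over designs transcribed by stalled E. coli RNA polymerase on Illumina sequencing-chip clusters. Titrations were run without and then with constant ligand in 100 mM Tris-HCl pH 7.5, 80 mM KCl, 4 mM MgCl2, BSA, DTT, yeast tRNA and Tween-20. The apparent Kd is the median of filtered per-cluster fits to green signal normalised to red-channel RNA signal and control-cluster median Fmax.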

[1] = designed as: ON switch for flavin mononucleotide, no ligand
[2] = ligand present: flavin mononucleotide, designed as: ON switch for flavin mononucleotide
[3] = designed as: OFF switch for flavin mononucleotide, no ligand
[4] = ligand present: flavin mononucleotide, designed as: OFF switch for flavin mononucleotide

| Sequence | apparent Kd [1] [nM] | apparent Kd [2] [nM] | apparent Kd [3] [nM] | apparent Kd [4] [nM] |
| --- | --- | --- | --- | --- |
| AGAAAGAAGCAAGGAUAUUGUAAGGUUAAUGUACAAGAAGGUGCUGUUUAUGUCUCUUAACAUGAGGAUCACCCAUGUUUUGGU | 19.2 | 18.8 | – | – |
| AGAAAGGCAGGAUAUACAUGAGGAUCACCCAUGUUAAGAAAGUGCGAAAGCACAAGAAGUAGAAGGGCCAAGAA | – | – | 23 | 21.6 |
| AGAAAUAAAAAUGAGGAUAUGCAAAAGAAAACAUGAGGAUCACCCAUGUAAAAGAAAAUAAAUGGGCAGAAGGCAUGAAAUAAAGA | 136 | 44.9 | – | – |
| AGAACAUGAGGAUCACCCAUGUGAAGGUCGGUGUAUAAGGGUGAGGAUAUGCUUAAAAUAAGGAAGCAGAAGGUGCUUGGUGCA | 155 | 145 | – | – |
| AGAAUAAACCAGAAGGCCGAGAUACAUGAGGAUCACCCAUGUAUACUUUGGAGGAUAUGGAUGAUUCAAGUGCGUUUCGUAGCA | 3.98 | 3.36 | – | – |
| AGACAUGUCCGAGGAUAUCUGGAAACAUUUUCAAGAGAAGGCGGACAUGAGGAUCACCCAUGUCUCUCCUCAUCAAAUCCAAGU | – | – | 7.98 | 44.6 |
| AGACGGAUCCGCGGUCGAUGCUAACUAGAAGGGCAGGUCACAUGAGGAUCACCCAUGUAGUAUAUGUAGGAUAUAGGAAGCGUU | 75 | 15.8 | – | – |
| AGAGCCUCGUGAGGAUAUACAUGAGGAUCACCCAUGUAAAUGGAAGAACGGAGGAAACUCCGAAUGUAGAAGGCACGAGGCUCA | – | – | 149 | 1240 |
| AGAGGUCGCACAGGAUAUCAUACAUGAGGAUCACCCAUGUCAGAAAACAAAUGAGAAGGGUGCGCGUUAAUCGCUUGUGAAGAA | 16.7 | 4.8 | – | – |
| AGAGUUUCGUUGUGACCCAUUCACAUGAGGAUCACCCAUGUAGAGGAUAUAGGUCACCACGGUACCUAGAAGGCUACAGGUGUG | – | – | 13.4 | 15.5 |
| AGAUAACACCAGAAGGACAUGAGGAUCACCCAUGUAGGAUAUGGGCAUCACUCGAGAAAGAAACGACCAAAUGGACACGCGGUC | 80.1 | 9.46 | – | – |
| AGAUAACACCAGAAGGACAUGAGGAUCACCCAUGUAGGAUAUGGGCAUCACUCGAGAAAGAAACGACCGAAAGGACACGCGGUC | 155 | 13 | – | – |
| AGAUAGUGCAGAGGAUAUCUUAAUAGAAAGAAUAGAGAAGGCUGACAUGAGGAUCACCCAUGUGAUGUCUUGAGACUACAUGGU | – | – | 48.4 | 336 |
| AGAUAUAACUCAGGAUAUCAGCAUGGGUAGAUCACAUGAGGAUCACCCAUGUGCAUGUCCCGGCAUGAGAAGGGAGUAACGCAA | 43.2 | 52.2 | – | – |
| AGAUAUGAUGCAGGAUAUCUAUCUUGAAUGAGGAGAGAAGGGCAAGUAGAUAGAUAAGCCUCAUGACAUGAGGAUCACCCAUGU | – | – | 14.8 | 15.2 |
| AGAUCACAUGAGGAUCACCCAUGUGAGGAUAUGAUACUAUGUACUUCGGUACAUAGUAUCAGAAGGCGCGUGAA | – | – | 29.8 | 42.2 |
| AGAUCAUCAGGAUAUACAUGGGUGAAAAAAGUAUAUCCACUACAUGAGGAUCACCCAUGUAGAAGGGAUGAUCA | – | – | 17.3 | 15.1 |
| AGAUGACAAAGUCAUCUCGCUUUGACAUGAGGAUCACCCAUGUAGGAUAUAUUAAUCAAAGAUUAAUAGAAGGACAUGUUUCUG | – | – | 87.1 | 172 |
| AGAUGACAAAGUCAUCUCGCUUUGACAUGAGGAUCACCCAUGUAGGAUAUAUUACUCAAAGAGUAAUAGAAGGACAUGUUUCUG | – | – | 72.7 | 163 |
| AGAUGGCGAGGAUAUACAUGAGGAUCACCCAUGUGAGAGAAUAAAGUGAGGAAGAAAAGUAGAAGGCGCUGUCA | – | – | 59.4 | 264 |
| AGAUGGUAUAUAGGAUAUCAUGUGCAAACAUGAGGAUCACCCAUGUAGGAACGUCAGUUCAAUAAUGAGAAGGAUAUACCAUCU | 33.4 | 11.9 | – | – |
| AGAUGUACAGCGAUAUGAUCGAGAGAUCAUGUCGCUGAAUUUAGAAGGACAUGAGGAUCACCCAUGUAGGAUAUGGGUGUAAUA | 80.8 | 72.8 | – | – |
| AGAUUACGAGGAUAUCGAUUUUAGUACAUGAGGAUCACCCAUGUUAUCCAGGUCUCGUUUCGAGAAGGCGUGAUUC | – | – | 303 | 132 |
| AGAUUCAUGGCCCGUUCGGGCUCACAUGAGGAUCACCCAUGUGAGGAUAUGAUAUACCUGAUUUAUCAGAAGGCGCAUGCGAAA | – | – | 7.22 | 10.3 |
| AGAUUUGUACAUGAGGAUCACCCAUGUUAAUAGGUGUUUGUCAGAAGGCAUUAAUAGAGAUUUAAUGAGGAUAUGAAUUUACAA | 58.2 | 28.9 | – | – |
| AGAUUUGUACAUGAGGAUCACCCAUGUUAAUAGGUGUUUGUCAGAAGGCAUUAAUAGAGAUUUAAUGAGGAUAUGAUGUUACAA | 49.3 | 35.2 | – | – |
| AGCAACAUGAGGAUCACCCAUGUUGGUUCGAAAACGGACUCACAGGAUAUACGGCAUAAUCGCUCGUAGAAGGGUGCGUCCUCA | 14 | 12.8 | – | – |
| AGCAAGUUUACAUGAGGAUCACCCAUGUUUUUUAGGGUUAUCAGAAGGUACAUUUUGAGAUAGAGUAAGGAUAUGAUAUAUGCG | 169 | 55 | – | – |

| Sequence | apparent Kd [1] [nM] | apparent Kd [2] [nM] | apparent Kd [3] [nM] | apparent Kd [4] [nM] |
| --- | --- | --- | --- | --- |
| AGCAUGUAAGGAUAUGUAACGCGGCUUUCAUUCGCCGUCCCACAGAAGGUACAUGAGGAUCACCCAUGUGCUCC | – | – | 38.1 | 87.6 |
| AGCAUGUGAGGAUAUGCGGACUCCGGUAAAGCUGGAGUCCAGUAGAAGGCACAUGAGGAUCACCCAUGUGAGAU | – | – | 59.7 | 212 |
| AGCAUGUGAGGAUAUGUGAGCCUCAUCCGAAGGACGAGGGAAUAGAAGGCACAUGAGGAUCACCCAUGUGAUGA | – | – | 27.3 | 74.3 |
| AGCCAAGCAGGAUAUGCACGUAAUAACAUGAGGAUCACCCAUGUGACCGAUUUAUAUUCUGCAGAAGGGCUUGGAU | – | – | 29 | 118 |
| AGCCAAGCAGGAUAUGCCCGGGAUAACAUGAGGAUCACCCAUGUGACCGAUUGAUGUCCUGCAGAAGGGCUUGGGA | – | – | 15.6 | 79.8 |
| AGCGACCAAGGAUAUACAUGAGGAUCACCCAUGUCGGCGACCUUCCUGGGAUUUCUUAGUAGAAGGUGGUCAAU | – | – | 42.7 | 86.9 |
| AGCGGAGACAUGAGGAUCACCCAUGUCAGUGCCGGCGAUACCAGAAGGCCCGGCGGGCCUCGCCGGGAGGAUAUGGGUUCAACA | 13.1 | 8.39 | – | – |
| AGCUACACCCAGAAGGACAUGAGGAUCACCCAUGUAGGAUAUGGGACACACAGUGCCAUGUAGAGAAAUUACGCUAGUGUAGCG | 14.3 | 8.42 | – | – |
| AGCUACACCCAGAAGGACAUGAGGAUCACCCAUGUAGGAUAUGGGAGACACAGUCCCAUGUAGAGAAAUUACGCUAGUGUAGCG | 102 | 46.5 | – | – |
| AGCUACGUUUCGUAGCAGCUAGGUGAGGAUAUCCACUCUACAUGAGGAUCACCCAUGUUAACAUGGGAGAAGGCGCCUAGAAAG | 104 | 11.8 | – | – |
| AGCUACGUUUCGUAGCAGCUAGGUGAGGAUAUUCAAUUGUUCACAUGAGGAUCACCCAUGUAUGUGAAGAAGGCGCCUAGAAAG | 7.16 | 5.34 | – | – |
| AGCUACGUUUCGUAGCAGCUAGGUGAGGAUAUUCAAUUUUUCACAUGAGGAUCACCCAUGUAUGUGAAGAAGGCGCCUAGAAAG | 13.3 | 4.77 | – | – |
| AGCUACGUUUCGUAGCAGUGUCAUCGAGAAGGCCUUAUAACAUGAGGAUCACCCAUGUUAACAUGGGAGGAUAUCGAUGAUACA | 10.5 | 5.34 | – | – |
| AGCUACGUUUCGUAGCAGUGUCAUCGAGAAGGCCUUAUUACAUGAGGAUCACCCAUGUGGACAUGGGAGGAUAUCGAUGAUACA | 61.3 | 8.06 | – | – |
| AGCUACGUUUCGUAGCAGUGUCAUCGAGAAGGCUCAUAUACAUGAGGAUCACCCAUGUUAACAUGGGAGGAUAUCGAUGAUACA | 50.2 | 6.64 | – | – |
| AGCUAGAGAGGAUAUACGUAGGAAAAAAAAGUCUGAUCCCUACAUGAGGAUCACCCAUGUAGAAGGCUCUGGCA | – | – | 91.5 | 81.8 |
| AGCUAGUCAGGAUAUACAAACAUGUCAAAAGACGUGAGGGAACAUGAGGAUCACCCAUGUAGAAGGGACUAGCA | – | – | 53.6 | 195 |
| AGCUAGUGAGGAUAUACGAACAUGUCAAAAGACGUGAAAUAACAUGAGGAUCACCCAUGUAGAAGGCACUAGCA | – | – | 19.2 | 16.7 |
| AGCUGGUGACAGCAAGAAACUUCACAUGAGGAUCACCCAUGUAGAAGGCUGUACGGUUACCGUACAGAGGAUAUACAUUGAAGA | – | – | 5.59 | 8.63 |
| AGCUGGUGACAGCAUCCAUCAAAACAUGAGGAUCACCCAUGUAGAAGGCUGUACGGUUACCGUACAGAGGAUAUACAAUGAUGU | – | – | 15.2 | 26.2 |
| AGCUGGUGACAGCAUCCAUCCUGACAUGAGGAUCACCCAUGUAGAAGGCUGUACGGUUACCGUACAGAGGAUAUACAAUGAUGG | – | – | 10.1 | 22.3 |
| AGCUGUGGCAGAGGAUAUACUACCAUAAUCCAUUGCAAAUAGCGAUGGACAUGAGGAUCACCCAUGUAGAAGGCUGUCUCAGCA | – | – | 68.2 | 275 |
| AGCUGUGGCCGAGGAUAUCUAAACCUCGAAAACGAAAUAUAAUCGAACAUGAGGAUCACCCAUGUAGAGAAGGCGGUCUCAGCA | – | – | 69.6 | 211 |
| AGCUGUGGCCGAGGAUAUCUAAAUUCUCAAAACGAAAUAUAAUCGAACAUGAGGAUCACCCAUGUAGAGAAGGCGGUCUCAGCA | – | – | 39 | 298 |
| AGGAAGCAAGGAUAUACGAGGAGAAGGUGGAGAGUUAAAGGACAUGAGGAUCACCCAUGUAGAAGGUGCGAGAA | – | – | 59.7 | 76.8 |
| AGGAAGUAAGGAUAUGCUGCUCGUCACUUGCGUGAUGAGUAGCAGAAGGUACAUGAGGAUCACCCAUGUAAAGA | – | – | 23.7 | 20.6 |
| AGGAAGUGAGGAUAUGCAUCAUAUAGUGGACGCUAUAGAAUGUAGAAGGCACAUGAGGAUCACCCAUGUUUAAA | – | – | 30.2 | 29.3 |
